The values that follow come from ChEMBL document CHEMBL1151434 (Antimicrob Agents Chemother, 2007).

Data set [1] has as its system Chlamydia trachomatis. The experiment in a line: Antibacterial activity against 0.01 MOI wild type Chlamydia trachomatis L2/LGV/434/Bu infected in mouse L2 cells treated 2 hrs after infection measured on day 7 by plaque assay. It counts as functional. Summed up: (§1)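 Susceptibility measured in a plaque assay on confluent mouse fibroblast L2 cell monolayers in 60-mm dishes. The inoculum was 10^5 chlamydial PFU, equal to an MOI of 0.01. MIC was taken as the drug concentration that inhibited development of these 10^5 PFU.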

In data set [2] the test system is Chlamydia trachomatis. The experiment in a line: Antibacterial activity against azithromycin-tolerant 0.01 MOI Chlamydia trachomatis L2AZM#31 harboring mutation in bacterial ribosomal protein L4 infected in mouse L2 cells treated 2 hrs after infection measured on day 7 by plaque assay. It counts as functional. Summed up: as §1
The test system of data set [3] is Chlamydia trachomatis. Kind of data set: Antibacterial activity against azithromycin-tolerant 0.01 MOI Chlamydia trachomatis L2AZM#23 harboring mutation in bacterial ribosomal protein L4 infected in mouse L2 cells treated 2 hrs after infection measured on day 7 by plaque assay. It counts as functional. Summed up:
as §1

A further data set concerns Chlamydia psittaci 6BC. The experiment in a line: Antibacterial activity against 0.01 MOI wild type Chlamydia psittaci 6BC BCRB infected in mouse L2 cells treated 2 hrs after infection measured on day 7 by plaque assay. It counts as functional. Summed up: as §1
Data set [4] is described as follows: Biodistribution in healthy human epithelial lining fluid assessed as drug accumulation at 500 mg. It counts as ADME, organism-based. The following applies: in vivo.

≈ marks a conversion by molar mass, not a printed value.

Take `CC[C@H]1OC(=O)[C@H](C)[C@@H](O[C@H]2C[C@@](C)(OC)[C@@H](O)[C@H](C)O2)[C@H](C)[C@@H](O[C@@H]2O[C@H](C)C[C@H](N(C)C)[C@H]2O)[C@](C)(O)C[C@@H](C)CN(C)[C@H](C)[C@@H](O)[C@]1(C)O` [AZITHROMYCIN]: the MIC in the data set on Chlamydia trachomatis [1] worked out at 0.1 µg/mL (≈ 0.134 µM); against Chlamydia trachomatis [2] it was 0.8 µg/mL (≈ 1.07 µM); in the data set with Chlamydia trachomatis [3], 0.8 µg/mL (≈ 1.07 µM); against Chlamydia psittaci 6BC, 0.1 µg/mL (≈ 0.134 µM). Besides, the Drug uptake in data set [4] was 2 µg/mL.

Regarding `O=C(N[C@H](CO)[C@H](O)c1ccc([N+](=O)[O-])cc1)C(Cl)Cl` [CHLORAMPHENICOL], the MIC with Chlamydia trachomatis [1], in the data set with Chlamydia trachomatis [2] and against Chlamydia trachomatis [3] was 0.4 µg/mL (≈ 1.24 µM) throughout.

For `CCC[C@@H]1C[C@@H](C(=O)N[C@@H]([C@H]2O[C@H](SC)[C@H](O)[C@@H](O)[C@H]2O)[C@H](C)Cl)N(C)C1` [CLINDAMYCIN], the MIC was determined as 0.125 µg/mL (≈ 0.294 µM) against Chlamydia trachomatis [1], 0.5 µg/mL (≈ 1.18 µM) in the data set on Chlamydia trachomatis [2], 0.5 µg/mL (≈ 1.18 µM) in the data set on Chlamydia trachomatis [3] and 0.4 µg/mL (≈ 0.941 µM) in the data set on Chlamydia psittaci 6BC.

`CC[C@H]1OC(=O)[C@H](C)[C@@H](O[C@H]2C[C@@](C)(OC)[C@@H](O)[C@H](C)O2)[C@H](C)[C@@H](O[C@@H]2O[C@H](C)C[C@H](N(C)C)[C@H]2O)[C@](C)(O)C[C@@H](C)C(=O)[C@H](C)[C@@H](O)[C@]1(C)O` [ERYTHROMYCIN]: the MIC against Chlamydia trachomatis [1] came to 0.2 µg/mL (≈ 0.273 µM); against Chlamydia trachomatis [2], 0.8 µg/mL (≈ 1.09 µM); against Chlamydia trachomatis [3] it was 0.8 µg/mL (≈ 1.09 µM); against Chlamydia psittaci 6BC it was 0.2 µg/mL (≈ 0.273 µM).

As for `CO[C@@H]1[C@@H](O[C@@H]2O[C@H](C)[C@@H](O[C@H]3C[C@@](C)(O)[C@@H](OC(=O)CC(C)C)[C@H](C)O3)[C@H](N(C)C)[C@H]2O)[C@@H](CC=O)C[C@@H](C)[C@@H](O)/C=C/C=C/C[C@@H](C)OC(=O)C[C@H]1OC(C)=O` [JOSAMYCIN], the MIC against Chlamydia trachomatis [1] stood at 0.05 µg/mL (≈ 0.0604 µM); in the data set with Chlamydia trachomatis [2], 0.2 µg/mL (≈ 0.242 µM); against Chlamydia trachomatis [3] it was 0.2 µg/mL (≈ 0.242 µM); in the data set with Chlamydia psittaci 6BC it was 0.05 µg/mL (≈ 0.0604 µM).

As for SPIRAMYCIN, the MIC with Chlamydia trachomatis [1] came out at 0.8 µg/mL; in the data set on Chlamydia trachomatis [2], 4 µg/mL; in the data set with Chlamydia trachomatis [3] it was 4 µg/mL; against Chlamydia psittaci 6BC, 1 µg/mL.
